Published values collected from several papers.
Target: Tyrosine-protein kinase Fes/Fps (FES, Homo sapiens, UniProt P07332)

Structure (SMILES) | test | system | setting | measurement | value
CNc1cc(Oc2cc(C(=O)Nc3cc(N4CCN(C)CC4)cc(C(F)(F)F)c3)ccc2C)ncn1 | target engagement in cells, inhibitor, chemoproteomics | Huh-7 | 1 µM | inhibition | -21.4%
Cc1ccc(NC(=O)c2ccc(C)c(C(F)(F)F)c2)cc1C#Cc1nn(C2CCC(O)CC2)c2ncnc(N)c12 (centres unmarked) | cell-free assay |  | 10 µM | remaining signal | 34%
O=C(Nc1cnn(-c2csc(C(=O)NC3COC3)c2)c1)Nc1c(F)cccc1Cl | enzyme activity, inhibitor |  | 5 µM | remaining activity | 87.8%
CCCS(=O)(=O)Nc1ccc(F)c(C(=O)c2c[nH]c3ncc(-c4ccc(Cl)cc4)cc23)c1F | enzyme activity, inhibitor |  | 1 µM | inhibition | < 20%
COc1cc2nccc(Oc3ccc(NC(=O)c4c5n(n(-c6ccc(F)cc6)c4=O)CCCC5)cc3)c2cc1OC | enzyme activity, inhibitor |  | 0.1 µM | inhibition | -3%
NS(=O)(=O)c1cc(NC(=O)Cc2ccccc2)ccc1Oc1cccc(Cl)c1 | cell-free assay, competition with immobilised ligand |  | 1 µM | remaining binding | 92%
CC(C)(C)c1nc(-c2cccc(NS(=O)(=O)c3c(F)cccc3F)c2F)c(-c2ccnc(N)n2)s1 | enzyme activity, inhibitor, radiometric |  | 1 µM | remaining activity | 88%
COc1cc2ncnc(Nc3ccc(Oc4ccccc4)cc3C)c2cc1OC | enzyme activity, inhibitor |  | 1 µM | inhibition | 27%
Cc1cc(NC(=O)c2cccc3cc(-c4cccc5[nH]nc(N)c45)ccc23)ccc1F | enzyme activity, inhibitor |  | 0.1 µM | activity vs control | 97%
CNC(=O)c1cc(Oc2ccc(NC(=O)Nc3ccc(Cl)c(C(F)(F)F)c3)cc2)ccn1 | cell-free assay |  | 0.5 µM | remaining signal | 104%
C[C@@H]1CN(c2cc(-c3nn(C)c4ccc(OC5(C)CC5)cc34)ncn2)C[C@H](C)O1 | cell-free assay, competition with immobilised ligand |  | 1 µM | remaining binding | 93%
COc1cc(Cl)c(C(=O)N[C@@H](CN[C@H]2CC[C@@H](N)CC2)Cc2ccc(C#N)cc2)cc1-c1ccc(CN[C@H](C)c2ccc(C)cc2)o1 | enzyme activity, inhibitor |  | 1 µM | remaining activity | 94%
N#CCCc1ccc2c(c1)-c1[nH]c3ccc([N+](=O)[O-])cc3c1CC(=O)N2 | cell-free assay |  | 0.5 µM | remaining signal | 37.9%
CC1=C(C#N)[C@@H](c2ccc3[nH]nc(C)c3c2)C(C#N)=C(c2ccc(Cl)cc2)N1 | cell-free assay, competition with immobilised ligand |  | 1 µM | remaining binding | 100%
Cc1sc(C(=O)NC2COC2)cc1-n1cc(NC(=O)Nc2c(F)cccc2Cl)cn1 | enzyme activity, inhibitor |  | 10 µM | remaining activity | 93.7%
C[C@@H]1CN(c2cc(-c3n[nH]c4ccc(OC5(C)CC5)cc34)ncn2)C[C@H](C)O1 | cell-free assay, competition with immobilised ligand |  | 0.1 µM | remaining binding | 87%
Cc1ccc(NC(=O)c2ccc(CN3CCN(C)CC3)cc2)cc1Nc1nccc(-c2cncc(-c3oncc3C)c2)n1 | enzyme activity, inhibitor |  | 0.5 µM | remaining activity | ≤ 50%
COc1ccc2c(O[C@@H]3C[C@H]4C(=O)N[C@]5(C(=O)O)CC5/C=C\CCCCC[C@H](NC(=O)OC5CCCC5)C(=O)N4C3)cc(-c3csc(NC(=O)C(C)C)n3)nc2c1C (some centres unmarked) | cell-free assay, competition with immobilised ligand |  | 1 µM | remaining binding | 100%
CNCc1ccc(-c2cc(-c3nc(-c4ccc(S(=O)(=O)C(C)C)cc4)cnc3N)on2)cc1 | enzyme activity, inhibitor |  | 2 µM | inhibition | 0%
CSc1cccnc1N1CCN(Cc2nc3ccccc3[nH]2)CC1 | cell-free assay, competition with immobilised ligand |  | 1 µM | remaining binding | 98%
O=C1Nc2ccc(Cl)cc2C1=Cc1cc(Cl)c(O)c(Cl)c1 | cell-free assay |  | 0.5 µM | remaining signal | 93.7%
O=C(O)[C@@H]1[C@@H](Cn2nnc3ccccc3c2=O)CC[C@H]1C(=O)c1ccc(OCCC2CCOCC2)cc1 | cell-free assay, competition with immobilised ligand |  | 1 µM | remaining binding | 100%
CCCOc1ccc(OC)c(F)c1C(=O)c1ccc(C(=O)N[C@@H]2CNC[C@H]2NC(=O)c2ccc3[nH]ncc3c2)cc1 | enzyme activity, inhibitor |  | 10 µM | remaining activity | 79%
